In ChEMBL document CHEMBL4351008, “Discovery of novel pyrimidine-based benzothiazole derivatives as potent cyclin-dependent kinase 2 inhibitors with anticancer activity” (Eur J Med Chem, 2019):

How the values were obtained:
HCT-116 [1] = assay: Induction of cell cycle arrest in human HCT116 cells assessed as accumulation at G0/G1 phase at 1.4 uM incubated for 24 hrs by PI staining based flow cytometric analysis (reference value: 37.26%); type: functional
HCT-116 [2] = assay: Induction of cell cycle arrest in human HCT116 cells assessed as accumulation at S phase at 0.35 uM incubated for 24 hrs by PI staining based flow cytometric analysis (reference value: 45.26%); type: functional
HCT-116 [3] = assay: Induction of cell cycle arrest in human HCT116 cells assessed as accumulation at G2/M phase at 1.4 uM incubated for 24 hrs by PI staining based flow cytometric analysis (reference value: 17.48%); type: functional
HeLa = assay: Antiproliferative activity against human HeLa cells incubated for 48 hrs by MTT assay; type: functional, cell-based
How it was run: (§1)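 Cells kept at 37 °C in humidified 5% CO2: MDA-MB-231, MCF-7, HeLa and HCT116 in RPMI-1640; PC-3 in DMEM/F12; both media had 10% FBS. Compounds came from 60 mM DMSO stocks diluted in medium. At 70–80% confluence, cells got fresh medium with compound for 48 h at 37 °C, with 0.1% DMSO as negative control. MTT (5 mg/mL stock) was added for 4 h, and formazan was dissolved in DMSO and read at 570 nm. % inhibition was taken relative to control, IC50 was fitted, and data are mean ± SD of three independent experiments in duplicate.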

MCF7 = assay: Antiproliferative activity against human MCF7 cells incubated for 48 hrs by MTT assay; type: functional, cell-based; settings: MCF7, 48 h; how it was run: as §1
[4] = target: T1, CDK2/Cyclin A2 (Homo sapiens) (UniProt P24941+P20248); assay: Inhibition of CDK2/cyclin A2 (unknown origin) using histone H1 and ATP as substrate at 1 uM incubated for 40 mins by kinase-glo luminescence assay relative to control; type: protein-complex assay
How it was run: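 Recombinant CDK2/cyclin A2 (0.2 µg/mL) was run with 0.1 mg/mL histone H1 and 10 µM ATP in 40 mM Tris pH 7.4, 10 mM MgCl2, 0.1 mg/mL BSA and 1 mM DTT, for 40 min at 30 °C. Compound was tested at 1 µM final, with 1% DMSO final. Remaining ATP was quantified by Kinase-Glo Plus luminescence, which is inversely related to kinase activity.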

HCT-116 [5] = assay: Induction of cell cycle arrest in human HCT116 cells incubated for 24 hrs by PI staining based flow cytometric analysis; type: functional
HCT-116 [6] = assay: Induction of apoptosis in human HCT116 cells assessed as early apoptotic cells at 0.35 uM incubated for 24 hrs by Annexin-V-FITC/propidium iodide staining based flow cytometric analysis (reference value: 2.28%); type: functional
HCT-116 [7] = assay: Induction of cell cycle arrest in human HCT116 cells assessed as accumulation at G2/M phase at 0.35 uM incubated for 24 hrs by PI staining based flow cytometric analysis (reference value: 17.48%); type: functional
CDK2/Cyclin A2 = CDK2/Cyclin A2 (Homo sapiens, UniProt P24941); assay: Inhibition of CDK2/cyclin A2 (unknown origin) using histone H1 and ATP as substrate incubated for 40 mins by kinase-glo luminescence assay; type: protein-complex assay
HCT-116 [8] = assay: Induction of apoptosis in human HCT116 cells assessed as live cells at 1.4 uM incubated for 24 hrs by Annexin-V-FITC/propidium iodide staining based flow cytometric analysis (reference value: 97.7%); type: functional
HCT-116 [9] = assay: Induction of apoptosis in human HCT116 cells assessed as necrotic cells at 0.35 uM incubated for 24 hrs by Annexin-V-FITC/propidium iodide staining based flow cytometric analysis (reference value: 0%); type: functional
HCT-116 [10] = assay: Induction of apoptosis in human HCT116 cells assessed as necrotic cells at 0.7 uM incubated for 24 hrs by Annexin-V-FITC/propidium iodide staining based flow cytometric analysis (reference value: 0%); type: functional
HCT-116 [11] = assay: Induction of apoptosis in human HCT116 cells assessed as live cells at 0.7 uM incubated for 24 hrs by Annexin-V-FITC/propidium iodide staining based flow cytometric analysis (reference value: 97.7%); type: functional
MDA-MB-231 = assay: Antiproliferative activity against human MDA-MB-231 cells incubated for 48 hrs by MTT assay; type: functional, cell-based; settings: MDA-MB-231, 48 h; how it was run: as §1
PC-3 = assay: Antiproliferative activity against human PC3 cells incubated for 48 hrs by MTT assay; type: functional, cell-based; settings: PC-3, 48 h; how it was run: as §1
HCT-116 [12] = assay: Induction of apoptosis in human HCT116 cells assessed as early apoptotic cells at 1.4 uM incubated for 24 hrs by Annexin-V-FITC/propidium iodide staining based flow cytometric analysis (reference value: 2.28%); type: functional
HCT-116 [13] = assay: Antiproliferative activity against human HCT116 cells incubated for 48 hrs by MTT assay; type: functional, cell-based; settings: HCT-116, 48 h; how it was run: as §1
HCT-116 [14] = assay: Induction of apoptosis in human HCT116 cells assessed as late apoptotic cells at 0.35 uM incubated for 24 hrs by Annexin-V-FITC/propidium iodide staining based flow cytometric analysis (reference value: 0.027%); type: functional
HCT-116 [15] = assay: Induction of apoptosis in human HCT116 cells assessed as early apoptotic cells at 0.7 uM incubated for 24 hrs by Annexin-V-FITC/propidium iodide staining based flow cytometric analysis (reference value: 2.28%); type: functional
HCT-116 [16] = assay: Induction of apoptosis in human HCT116 cells assessed as late apoptotic cells at 1.4 uM incubated for 24 hrs by Annexin-V-FITC/propidium iodide staining based flow cytometric analysis (reference value: 0.027%); type: functional
HCT-116 [17] = assay: Induction of cell cycle arrest in human HCT116 cells assessed as accumulation at G0/G1 phase at 0.7 uM incubated for 24 hrs by PI staining based flow cytometric analysis (reference value: 37.26%); type: functional
HCT-116 [18] = assay: Induction of apoptosis in human HCT116 cells assessed as live cells at 0.35 uM incubated for 24 hrs by Annexin-V-FITC/propidium iodide staining based flow cytometric analysis (reference value: 97.7%); type: functional
HCT-116 [19] = assay: Induction of cell cycle arrest in human HCT116 cells assessed as accumulation at G0/G1 phase at 0.35 uM incubated for 24 hrs by PI staining based flow cytometric analysis (reference value: 37.26%); type: functional
HCT-116 [20] = assay: Induction of apoptosis in human HCT116 cells incubated for 24 hrs by Annexin-V-FITC/propidium iodide staining based flow cytometric analysis; type: functional, cell-based
[21] = target: T1, CDK2/Cyclin A2 (Homo sapiens); assay: Potency index, ratio of AZD5438 IC50 to compound IC50 for CDK2/cyclin A2 (unknown origin) using histone H1 and ATP as substrate incubated for 40 mins by kinase-glo luminescence assay; type: protein-complex assay
HCT-116 [22] = assay: Induction of cell cycle arrest in human HCT116 cells assessed as accumulation at S phase at 0.7 uM incubated for 24 hrs by PI staining based flow cytometric analysis (reference value: 45.26%); type: functional
HCT-116 [23] = assay: Induction of apoptosis in human HCT116 cells assessed as necrotic cells at 1.4 uM incubated for 24 hrs by Annexin-V-FITC/propidium iodide staining based flow cytometric analysis (reference value: 0%); type: functional
HCT-116 [24] = assay: Induction of cell cycle arrest in human HCT116 cells assessed as accumulation at G2/M phase at 0.7 uM incubated for 24 hrs by PI staining based flow cytometric analysis (reference value: 17.48%); type: functional
HCT-116 [25] = assay: Induction of cell cycle arrest in human HCT116 cells assessed as debris content at 0.7 uM incubated for 24 hrs by PI staining based flow cytometric analysis (reference value: 0%); type: functional
HCT-116 [26] = assay: Induction of cell cycle arrest in human HCT116 cells assessed as accumulation at S phase at 1.4 uM incubated for 24 hrs by PI staining based flow cytometric analysis (reference value: 45.26%); type: functional
HCT-116 [27] = assay: Induction of cell cycle arrest in human HCT116 cells assessed as debris content at 0.35 uM incubated for 24 hrs by PI staining based flow cytometric analysis (reference value: 0%); type: functional
HCT-116 [28] = assay: Induction of cell cycle arrest in human HCT116 cells assessed as debris content at 1.4 uM incubated for 24 hrs by PI staining based flow cytometric analysis (reference value: 0%); type: functional
HCT-116 [29] = assay: Induction of apoptosis in human HCT116 cells assessed as late apoptotic cells at 0.7 uM incubated for 24 hrs by Annexin-V-FITC/propidium iodide staining based flow cytometric analysis (reference value: 0.027%); type: functional

With NS(=O)(=O)c1ccc(Nc2nccc(Nc3nc4ccc(F)cc4s3)n2)cc1 the Activity (HCT-116 [1]) was 34.57%, the Activity (HCT-116 [2]) was 39.03% and the Activity (HCT-116 [3]) was 46.92%. For the same compound, the IC50 (HeLa) was 450 nM, the IC50 (MCF7) was 10900 nM and the inhibition [4] was 94%. For the same compound, the Activity (HCT-116 [5]) was “Dose-dependent effect”, the Activity (HCT-116 [6]) was 10.1% and the Activity (HCT-116 [7]) was 24.36%. The IC50 (CDK2/Cyclin A2) was 15.4 nM, the Activity (HCT-116 [8]) was 51.4% and the Activity (HCT-116 [9]) was 0.027%. It also gave an Activity (HCT-116 [10]) of 0.384%, an Activity (HCT-116 [11]) of 64.3% and an IC50 (MDA-MB-231) of 1800 nM. The IC50 (PC-3) was 920 nM, the Activity (HCT-116 [12]) was 19.1% and the IC50 (HCT-116 [13]) was 700 nM. For the same compound, the Activity (HCT-116 [14]) was 9.07%, the Activity (HCT-116 [15]) was 13% and the Activity (HCT-116 [16]) was 29.1%. The Activity (HCT-116 [17]) was 35.61%, the Activity (HCT-116 [18]) was 80.8% and the Activity (HCT-116 [19]) was 36.61%. The Activity (HCT-116 [20]) was “Dose-dependent effect”, the Ratio IC50 [21] was 3 and the Activity (HCT-116 [22]) was 30.88%. The Activity (HCT-116 [23]) was 0.414%, the Activity (HCT-116 [24]) was 33.51% and the Activity (HCT-116 [25]) was 6.86%. For the same compound, the Activity (HCT-116 [26]) was 18.51%, the Activity (HCT-116 [27]) was 0.74% and the Activity (HCT-116 [28]) was 39.3%. It also gave an Activity (HCT-116 [29]) of 22.3%.
